Biological target: RXFP2 (Homo sapiens, UniProt Q8WXD0)
Type: cell-based
Conditions: for agonist/antagonist character at RXFP2 (in words): cAMP reporter gene assay
Summary of the method: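 HEK-293T cells were co-transfected in 96-well format with RXFP2 and a pCRE–β-galactosidase reporter plasmid. They were exposed to increasing concentrations of test peptide for 6 h, then the medium was aspirated and the cells frozen at −80°C overnight before β-galactosidase was measured. Signals were normalised to the maximal native INSL3 response. Triplicates were run in three experiments, with pEC50 from a variable-slope sigmoidal fit.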

RXFP2, sequence (Q8WXD0 whole entry): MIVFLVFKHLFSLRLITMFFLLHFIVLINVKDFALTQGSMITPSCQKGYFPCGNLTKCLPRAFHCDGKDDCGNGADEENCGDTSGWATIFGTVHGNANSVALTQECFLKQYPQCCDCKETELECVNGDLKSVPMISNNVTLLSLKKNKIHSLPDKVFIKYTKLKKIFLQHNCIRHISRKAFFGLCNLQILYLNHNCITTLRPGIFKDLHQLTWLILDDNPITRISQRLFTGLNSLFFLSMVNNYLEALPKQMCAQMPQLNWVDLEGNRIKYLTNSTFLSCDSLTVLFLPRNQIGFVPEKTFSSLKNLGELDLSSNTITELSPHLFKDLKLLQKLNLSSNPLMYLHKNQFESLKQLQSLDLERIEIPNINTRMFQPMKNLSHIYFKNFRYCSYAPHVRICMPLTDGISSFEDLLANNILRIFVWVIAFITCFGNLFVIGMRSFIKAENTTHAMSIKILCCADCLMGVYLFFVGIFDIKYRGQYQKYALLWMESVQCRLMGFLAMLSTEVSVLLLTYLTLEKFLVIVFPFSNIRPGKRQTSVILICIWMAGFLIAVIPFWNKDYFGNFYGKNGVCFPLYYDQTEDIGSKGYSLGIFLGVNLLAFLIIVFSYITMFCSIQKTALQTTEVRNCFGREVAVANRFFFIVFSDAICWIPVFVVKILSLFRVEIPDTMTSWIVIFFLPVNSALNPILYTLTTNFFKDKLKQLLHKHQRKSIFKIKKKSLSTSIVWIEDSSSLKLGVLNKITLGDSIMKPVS

Row | Compound | agonist/antagonist character at RXFP2 (in words) | ability to stimulate cAMP activity in RXFP2 expressing cells (in concentrations up to 1 μM)
1 | CSCC[C@H](NC(=O)[C@H](CCC(=O)O)NC(=O)[C@@H]1CCCN1C(=O)[C@@H](NC(=O)[C@@H]1CCCN1)[C@@H](C)O)C(=O)N[C@@H](CCCNC(=N)N)C(=O)N[C@@H](CCC(=O)O)C(=O)N[C@@H](CCCCN)C(=O)N[C@@H](CC(C)C)C(=O)N[C@H]1CSSC[C@@H]2NC(=O)[C@@H](NC(=O)[C@H](CCCCN)NC(=O)[C@H](CC(N)=O)NC(=O)[C@H](C)NC(=O)[C@H](CC(C)C)NC(=O)[C@H](C)NC(=O)[C@H](CO)NC(=O)[C@H](Cc3ccc(O)cc3)NC(=O)[C@H](CC(C)C)NC(=O)[C@@H]3CCC(=O)N3)CSSC[C@H](NC(=O)CNC(=O)[C@H](C(C)C)NC(=O)[C@H](Cc3c[nH]cn3)NC2=O)C(=O)N[C@@H]([C@@H](C)O)C(=O)N[C@@H](CCCCN)C(=O)N[C@@H](CCCNC(=N)N)C(=O)N[C@@H](CO)C(=O)N[C@@H](CC(C)C)C(=O)N[C@@H](C)C(=O)N[C@@H](CCCNC(=N)N)C(=O)N[C@@H](Cc2ccccc2)C(=O)N[C@H](C(=O)O)CSSC[C@@H](C(=O)NCC(=O)NCC(=O)N2CCC[C@H]2C(=O)N[C@@H](CCCNC(=N)N)C(=O)N[C@@H](Cc2c[nH]c3ccccc23)C(=O)N[C@@H](CO)C(=O)N[C@H](C(=O)N[C@@H](CCC(=O)O)C(=O)N[C@@H](C)C(=O)O)[C@@H](C)O)NC(=O)[C@H](C(C)C)NC(=O)[C@H](CCCNC(=N)N)NC(=O)[C@H](C(C)C)NC(=O)[C@H](CC(C)C)NC(=O)[C@H](C)NC(=O)[C@H](CCCNC(=N)N)NC(=O)[C@H](C(C)C)NC(=O)[C@H](Cc2ccccc2)NC(=O)[C@H](Cc2c[nH]cn2)NC(=O)[C@H](Cc2c[nH]cn2)NC(=O)CNC1=O [H2-A/INSL3-B] | partial agonist | –
2 | CSCC[C@H](NC(=O)[C@H](CCC(=O)O)NC(=O)[C@@H]1CCCN1C(=O)[C@@H](NC(=O)[C@@H]1CCCN1)[C@@H](C)O)C(=O)N[C@@H](CCCNC(=N)N)C(=O)N[C@@H](CCC(=O)O)C(=O)N[C@@H](CCCCN)C(=O)N[C@@H](CC(C)C)C(=O)N[C@H]1CSSC[C@@H]2NC(=O)[C@@H](NC(=O)[C@H](CC(C)C)NC(=O)[C@@H](NC(=O)[C@H](CCC(N)=O)NC(=O)[C@H](CC(C)C)NC(=O)[C@H](CC(=O)O)NC(=O)[C@@H]3CCC(=O)N3)[C@@H](C)O)CSSC[C@H](NC(=O)CNC(=O)[C@H](CC(=O)O)NC(=O)[C@H]([C@@H](C)O)NC2=O)C(=O)N[C@@H](CO)C(=O)N[C@@H](CCSC)C(=O)N[C@@H]([C@@H](C)O)C(=O)N[C@@H](CC(=O)O)C(=O)N[C@@H](CC(C)C)C(=O)N[C@@H](CO)C(=O)N[C@@H](C)C(=O)N[C@@H](CC(C)C)C(=O)N[C@H](C(=O)O)CSSC[C@@H](C(=O)NCC(=O)NCC(=O)N2CCC[C@H]2C(=O)N[C@@H](CCCNC(=N)N)C(=O)N[C@@H](Cc2c[nH]c3ccccc23)C(=O)N[C@@H](CO)C(=O)N[C@H](C(=O)N[C@@H](CCC(=O)O)C(=O)N[C@@H](C)C(=O)O)[C@@H](C)O)NC(=O)[C@H](C(C)C)NC(=O)[C@H](CCCNC(=N)N)NC(=O)[C@H](C(C)C)NC(=O)[C@H](CC(C)C)NC(=O)[C@H](C)NC(=O)[C@H](CCCNC(=N)N)NC(=O)[C@H](C(C)C)NC(=O)[C@H](Cc2ccccc2)NC(=O)[C@H](Cc2c[nH]cn2)NC(=O)[C@H](Cc2c[nH]cn2)NC(=O)CNC1=O [INSL5-A/INSL3-B] | high affinity antagonists | unable to stimulate cAMP
